Results from ChEMBL document CHEMBL1135666, “Adenosine 5'-O-(1-boranotriphosphate) derivatives as novel P2Y(1) receptor agonists” (J Med Chem, 2002).

Key:
NTPDase1 = assay: Kinetic parameter Km value for Bovine spleen NTPDase1 hydrolysis.; type: ADME, Bos taurus; conditions: cattle
Method in brief: (§1)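 Semipurified bovine spleen particulate NTPDase1 (about 1 μg protein), preincubated 3 min at 37 °C in 8 mM CaCl2, 5 mM tetramisole, 50 mM imidazole, 50 mM Tris pH 7.5. The reaction was started with substrate at 10–100 μM and stopped after 7 min with malachite green to read Pi release. Apparent Km and Vmax came from a Woolf–Augustinson–Hofstee plot; assays were run in triplicate.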

P2Y purinoceptor 1 = P2Y purinoceptor 1 (Rattus norvegicus, UniProt P49651); assay: Agonists activity was evaluated by release of [Ca2+] release of HEK 293 cells stably transfected with rat-brain P2Y purinoceptor 1 (P2Y1-R); type: functional, cell-based, HEK293
Chain of P2Y purinoceptor 1 (P49651 whole entry, the tested form may be a part): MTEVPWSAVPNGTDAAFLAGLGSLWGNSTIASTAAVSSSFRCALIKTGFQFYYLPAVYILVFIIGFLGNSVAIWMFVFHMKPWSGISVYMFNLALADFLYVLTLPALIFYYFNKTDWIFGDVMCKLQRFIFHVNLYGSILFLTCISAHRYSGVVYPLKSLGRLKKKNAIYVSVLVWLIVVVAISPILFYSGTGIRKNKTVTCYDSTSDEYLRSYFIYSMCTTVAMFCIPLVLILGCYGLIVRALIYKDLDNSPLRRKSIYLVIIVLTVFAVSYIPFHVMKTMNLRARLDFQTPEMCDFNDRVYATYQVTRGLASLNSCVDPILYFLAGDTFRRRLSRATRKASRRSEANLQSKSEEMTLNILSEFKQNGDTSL
Method in brief: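 HEK293 cells stably expressing rat brain P2Y1 receptor, grown on coverslips, loaded 30 min with 2 μM Fura 2-AM in HEPES-buffered saline pH 7.4. Continuous superfusion with 35 °C HBS containing varying nucleotide concentrations. Single-cell fluorescence at 340/380 nm excitation, 500 nm emission. EC50 from concentration–response of ΔF340/F380, averaged over 60–100 cells; at least three separate experiments; ATP as reference.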

Bos taurus = species: Bos taurus; assay: Kinetic parameter Vmax value for Bovine spleen NTPDase1 hydrolysis.; type: ADME; conditions: cattle; method in brief: as §1
Half life was determined = conditions: pH 1.4, 37 °C
[1] = Hydrolysis rate constant was determined; type: ADME
Method in brief: (§2)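 ³¹P NMR follow-up of hydrolysis at 37 °C. At pH 7.4 the diastereoisomeric mixture (tetrasodium salt) was held in Tris-HCl buffer and recorded for 3 weeks at 1–3 day intervals; hydrolysis came from Pγ (−7.5 ppm) versus inorganic phosphate (1.7 ppm) integrals. At pH 1.4 the sample was in KCl/HCl buffer with D2O, recorded for 17 h every 0.5 h; Pβ intensity versus time was fit to pseudo-first-order kinetics.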

[2] = Half life was determined; type: ADME; method in brief: as §2

Structure (SMILES)	Km (NTPDase1)	EC50 (P2Y purinoceptor 1)	Vmax (Bos taurus)	half-life (Half life was determined)	Hydrolysis rate constant [1]	half-life [2]
CSc1nc(N)c2ncn([C@@H]3O[C@H](COP(=O)([O-])OP(=O)([O-])OP(=O)([O-])[O-])[C@@H](O)[C@H]3O)c2n1.[Na+].[Na+].[Na+].[Na+]	62 µM	1 nM	1.9 µmol/min/mg	–	–	–
Nc1ncnc2c1ncn2[C@@H]1O[C@H](COP(=O)([O-])OP(=O)([O-])OP(=O)([O-])[O-])[C@@H](O)[C@H]1O.[Na+].[Na+].[Na+].[Na+]	15.9 µM	–	2.4 µmol/min/mg	–	–	–
Nc1nc(Cl)nc2c1ncn2[C@@H]1O[C@H](COP(=O)([O-])OP(=O)([O-])OP(=O)([O-])[O-])[C@@H](O)[C@H]1O.[Na+].[Na+].[Na+].[Na+]	12.9 µM	–	1.9 µmol/min/mg	–	–	–
[BH3-]P(=O)(OC[C@H]1O[C@@H](n2cnc3c(N)nc(SC)nc32)[C@H](O)[C@@H]1O)OP(=O)([O-])OP(=O)([O-])[O-].[Na+].[Na+].[Na+].[Na+] (stereo partly drawn)	17.4 µM	2.6 nM	0.89 µmol/min/mg	5.9 h	–	–
[BH3-]P(=O)(OC[C@H]1O[C@@H](n2cnc3c(N)nc(Cl)nc32)[C@H](O)[C@@H]1O)OP(=O)([O-])OP(=O)([O-])[O-].[Na+].[Na+].[Na+].[Na+] (stereo partly drawn)	7.2 µM	–	0.88 µmol/min/mg	–	7.2e-05 s⁻¹	2.7 h
[BH3-]P(=O)(OC[C@H]1O[C@@H](n2cnc3c(N)ncnc32)[C@H](O)[C@@H]1O)OP(=O)([O-])OP(=O)([O-])[O-].[Na+].[Na+].[Na+].[Na+] (stereo partly drawn)	13.8 µM	200 nM	0.78 µmol/min/mg	–	–	–
